Bioassay records: PubChem BioAssay, Broad Institute
Only a selection was taken, and hits are over-represented in it overall.
T cruzi growth-1 – T. cruzi proliferation inhibition; inhibition, % at 8.34 µM; T. cruzi beta-gal in NIH3T3, GalScreen luminescence, 90 h; 77,000 compounds, 5.9% hits; AID 624255;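 active means mean inhibition above about 93%, with at least 55% of replicates each passing it, limit read from the data, passing the limit was not always enough; inconclusive means only one of those two conditions holds; inactive means neither condition holds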
KDM4C inh – blocks human GASC-1 (KDM4C) demethylase activity; 96,000 compounds, 0.15% hits; inhibition, % at 12.5 µM; GST-KDM4C 2-372, H3K9me3 peptide, LANCE TR-FRET;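 active means mean replicate inhibition above about 25%, with at least 55% of replicates also reaching it, limit read from the data, passing the limit was not always enough; inconclusive means only one of those two conditions met; inactive means neither condition met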
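reagent = H3K9me3 peptide substrate, Fe(II), 2-oxoglutarate | system = GST-tagged GASC-1 (JMJD2C) catalytic fragment, aa 2-372 | amount = enzyme final amount 10 nM | read-out = Fall in 671/618 emission ratio as inhibition | medium = HEPES buffer, pH 7.5, plus ascorbate | schedule = 30 min reaction, 60 min detection, RT | measured by = LANCE TR-FRET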
IDH1 mut inh – blocks human IDH1 R132H reductase activity. 70,000 compounds, 0.18% hits. AID 624101. diaphorase/resazurin fluorescence, 60 min. inhibition, % at 10 µM; in the data active means inhibition above about 34%; inconclusive means no clear call, values can overlap the other calls; inactive means below about 11%
Target sequence (O75874 whole entry R132H): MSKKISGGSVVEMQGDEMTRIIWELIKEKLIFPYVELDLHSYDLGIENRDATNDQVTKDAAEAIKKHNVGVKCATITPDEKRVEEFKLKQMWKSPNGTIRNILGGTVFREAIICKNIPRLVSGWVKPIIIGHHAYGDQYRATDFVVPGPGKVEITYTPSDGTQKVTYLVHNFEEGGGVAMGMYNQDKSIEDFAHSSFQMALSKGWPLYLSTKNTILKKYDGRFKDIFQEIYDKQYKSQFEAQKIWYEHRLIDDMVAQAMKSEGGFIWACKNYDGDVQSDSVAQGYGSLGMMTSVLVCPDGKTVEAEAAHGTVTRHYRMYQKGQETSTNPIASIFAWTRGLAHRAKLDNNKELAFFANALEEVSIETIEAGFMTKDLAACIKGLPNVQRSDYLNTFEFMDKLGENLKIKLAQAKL
T cruzi growth-2 – inhibitors of T. cruzi proliferation | shares compounds with T cruzi growth-1 | T. cruzi beta-gal in NIH3T3, GalScreen luminescence, 90 h | 5,600 compounds, 72% hits | inhibition, % at 8.35 µM;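 active means mean replicate inhibition above about 95% and at least 55% of replicates individually reaching it, limit read from the data; inconclusive means only one of the two criteria is met; inactive means neither criterion is met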
T cruzi growth-3 – inhibitors of T. cruzi proliferation; shares compounds with T cruzi growth-1; AID 651740; inhibition, % at 2.09 µM; T. cruzi beta-gal in NIH3T3, GalScreen luminescence, 90 h; 5,600 compounds, 21% hits;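 active means mean inhibition above about 95%, with at least 55% of replicates also reaching it, limit read from the data; inconclusive means meets just one of the two conditions; inactive means meets neither condition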
3T3 cytotox – cytotoxicity in mouse NIH/3T3 fibroblasts. AID 651742. NIH/3T3 viability, CellTiter-Glo ATP luminescence, 90 h. shares compounds with T cruzi growth-1. 5,600 compounds, 14% hits. cytotoxicity (signal decrease), % at 8.35 µM;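 active means mean signal decrease across replicates above about 35% based on untreated-well scatter, with enough replicates individually passing, limit read from the data; inconclusive means no rule stated though some were filed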
3T3 cytotox 2 – cytotoxicity in mouse NIH/3T3 fibroblasts. shares compounds with T cruzi growth-1. NIH/3T3 viability, CellTiter-Glo ATP luminescence, 90 h. inhibition, % at 24.9 µM. 5,600 compounds, 56% hits. AID 651744;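 active means mean loss of cell viability signal at or above a set limit, and enough replicates individually reaching it; inconclusive means meets only the mean limit or only the replicate share; inactive means meets neither condition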
A number is an active result; n = inactive; u = inconclusive; x = no result given.

SMILES | T cruzi growth-1 | KDM4C inh | IDH1 mut inh | T cruzi growth-2 | T cruzi growth-3 | 3T3 cytotox | 3T3 cytotox 2
CC(=O)Nc1cccc(-c2nnc(SCC(=O)Nc3ccccc3F)n2C)c1 | x | x | n | x | x | x | x
CS(=O)(=O)N1[C@@H]2c3ccc(-c4cccc(F)c4)c(=O)n3C[C@H]1[C@H](CO)[C@H]2C(=O)N1CCOCC1 | n | n | x | x | x | x | x
CC(=O)Nc1ccc(NC(=O)CN(c2cccc(Br)c2)S(C)(=O)=O)cc1 | x | x | n | x | x | x | x
CCC1(C)Cc2ccccc2-c2nc(NCCCO)n(-c3ccc(C)cc3)c(=O)c21 (stereo unspecified) | x | x | n | x | x | x | x
O=C(Nc1ccc(F)cc1)N1CCCCN2[C@H](C1)[C@H](c1ccc(-c3ccccc3F)cc1)[C@@H]2CO | u | x | x | 109 | n | n | 65
Cc1ccc(S(=O)(=O)Nc2ccc3c(c2)C(=O)N([C@@H](C)CO)C[C@@H](C)[C@@H](CN(C)Cc2ccccc2)OCCCC[C@@H](C)O3)cc1 | u | n | x | n | n | n | 104.5
Cc1noc(C)c1S(=O)(=O)Nc1ccc2c(c1)C(=O)N([C@H](C)CO)C[C@H](C)[C@@H](CN(C)C(=O)Nc1ccc(C(F)(F)F)cc1)OCCCC[C@H](C)O2 | 114 | n | n | 101 | n | n | u
O=S(=O)(c1ccccc1)N1CC[C@H]2[C@H](CO)Nc3ccc(-c4ccccc4F)cc3[C@H]21 | 102 | n | x | 101 | n | 59 | 67
CN(C)Cc1cn(CC[C@H]2CC[C@@H](N)[C@H](CO)O2)nn1 | n | u | n | x | x | x | x
O=C(C[C@@H]1C[C@@H]2c3cc(NC(=O)NC4CCCC4)ccc3O[C@@H]2[C@@H](CO)O1)NCc1ccc(Cl)cc1 | n | n | n | x | x | x | x
COc1ccc(-c2ccc([C@H]3[C@@H](C#N)N(C(=O)c4cccc(F)c4)[C@H]3CO)cc2)cc1 | n | n | x | x | x | x | x
Cc1cccc(OCC(=O)Nc2ccccc2N2CCN(S(C)(=O)=O)CC2)c1C | x | x | n | x | x | x | x
O=C(N/N=C/c1ccc(OCc2ccccc2)cc1O)c1ccccc1O | x | x | n | x | x | x | x
CCCCCCCC/C=C/CCCCCCCC(=O)NCCc1ccc(O)c(O)c1 | x | x | n | x | x | x | x
C[C@@H]1CCCCO[C@@H](CN(C)Cc2ccccc2)[C@@H](C)CN([C@H](C)CO)C(=O)c2cc(NC(=O)Nc3ccc(F)cc3)ccc2O1 | 101.2 | n | x | 107.0 | n | n | n
C[C@@H]1CN([C@H](C)CO)C(=O)c2cccc(NC(=O)Nc3ccc(C(F)(F)F)cc3)c2O[C@H]1CN(C)Cc1ccc2c(c1)OCO2 | n | n | n | x | x | x | x
COCC(=O)N1[C@H](C#N)[C@H](c2ccccc2)[C@H]1CO | n | n | x | x | x | x | x
C[C@@H]1CN([C@H](C)CO)S(=O)(=O)c2ccc(C3=CCCC3)cc2O[C@@H]1CN(C)CC1CCCCC1 | n | n | n | x | x | x | x
COc1ccc(S(=O)(=O)N(C)C[C@@H]2Oc3cc(-c4ccccc4OC)ccc3S(=O)(=O)N([C@H](C)CO)C[C@@H]2C)cc1 | 127 | n | n | 110 | n | n | 63
CCC(=O)NC[C@H]1[C@@H](c2ccc(C3=CCCC3)cc2)[C@H](CO)N1C(C)=O | 101 | n | x | n | n | n | n
CCN(CC(=O)Nc1cc([N+](=O)[O-])ccc1C)S(=O)(=O)c1ccc(C)cc1 | x | x | n | x | x | x | x
C[C@@H]1CN([C@@H](C)CO)C(=O)c2cc(NC(=O)Nc3ccc(C(F)(F)F)cc3)ccc2O[C@@H](C)CCCCO[C@@H]1CN(C)Cc1ccc(C(F)(F)F)cc1 | 95 | n | x | 102 | 105 | n | n
O=C(O)C[C@@H]1C[C@H]2c3cc(NC(=O)Nc4ccccc4F)ccc3O[C@H]2[C@H](CO)O1 | x | n | n | x | x | x | x
C[C@H](CO)N1C[C@H](C)[C@H](CN(C)Cc2ccc(Cl)c(Cl)c2)Oc2ccc(NC(=O)Nc3cccc4ccccc34)cc2CC1=O | n | n | n | x | x | x | x
C[C@@H]1CN([C@H](C)CO)C(=O)c2cc(NC(=O)Cc3cn(C)c4ccccc34)ccc2O[C@@H]1CN(C)Cc1ccc(Cl)c(Cl)c1 | 102 | n | n | 99 | n | n | 37
